Experimental data published in ChEMBL document CHEMBL3098122, “Synthesis, biological activity and structure-activity relationships of new benzoic acid-based protein tyrosine phosphatase inhibitors endowed with insulinomimetic effects in mouse C2C12 skeletal muscle cells” (Eur J Med Chem, 2014).
Activity calls are given as the source filed them. No cut-off for these calls is given here.

Key:
[1] = biological target: T1, Low molecular weight phosphotyrosine protein phosphatase (Homo sapiens, UniProt P24666); assay: Inhibition of human recombinant LMW-PTP IF2 expressed in Escherichia coli TB1 using p-nitrophenylphosphate as substrate
T1 sequence (P24666 whole entry): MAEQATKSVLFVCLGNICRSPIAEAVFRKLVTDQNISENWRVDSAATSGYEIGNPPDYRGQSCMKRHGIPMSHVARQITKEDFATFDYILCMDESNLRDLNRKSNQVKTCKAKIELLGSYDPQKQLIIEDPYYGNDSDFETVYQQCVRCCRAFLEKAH

[2] = biological target: T1, Low molecular weight phosphotyrosine protein phosphatase; assay: Inhibition of human recombinant LMW-PTP IF1 expressed in Escherichia coli TB1 using p-nitrophenylphosphate as substrate
[3] = biological target: T2, Tyrosine-protein phosphatase non-receptor type 1 (Homo sapiens, UniProt P18031); assay: Inhibition of human recombinant PTP1B expressed in Escherichia coli TB1 using p-nitrophenylphosphate as substrate
T2 sequence (P18031 whole entry): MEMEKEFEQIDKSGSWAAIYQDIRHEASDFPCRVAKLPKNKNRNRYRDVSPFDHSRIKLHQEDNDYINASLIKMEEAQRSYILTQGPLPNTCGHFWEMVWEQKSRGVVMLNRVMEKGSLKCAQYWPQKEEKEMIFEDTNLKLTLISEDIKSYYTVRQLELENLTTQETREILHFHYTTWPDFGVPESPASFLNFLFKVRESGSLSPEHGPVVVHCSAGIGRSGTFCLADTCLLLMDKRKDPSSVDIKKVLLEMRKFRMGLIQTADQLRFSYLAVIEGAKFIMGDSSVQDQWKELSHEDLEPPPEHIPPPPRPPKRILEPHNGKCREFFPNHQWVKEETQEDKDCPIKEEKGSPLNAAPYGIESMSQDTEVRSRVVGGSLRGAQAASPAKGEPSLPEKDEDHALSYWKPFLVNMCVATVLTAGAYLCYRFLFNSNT

[4] = species on record: Homo sapiens; assay: Selectivity ratio of IC50 for human recombinant LMW-PTP IF1 to IC50 for human recombinant PTP1B
[5] = biological target: T3, Tyrosine-protein phosphatase non-receptor type 1 (Mus musculus) (UniProt P35821); assay: Inhibition of PTP1B in mouse C2C12 cells assessed as increase of insulin receptor beta phosphorylation at 25 uM after 90 mins; assay type: cell-based
T3 sequence (whole entry): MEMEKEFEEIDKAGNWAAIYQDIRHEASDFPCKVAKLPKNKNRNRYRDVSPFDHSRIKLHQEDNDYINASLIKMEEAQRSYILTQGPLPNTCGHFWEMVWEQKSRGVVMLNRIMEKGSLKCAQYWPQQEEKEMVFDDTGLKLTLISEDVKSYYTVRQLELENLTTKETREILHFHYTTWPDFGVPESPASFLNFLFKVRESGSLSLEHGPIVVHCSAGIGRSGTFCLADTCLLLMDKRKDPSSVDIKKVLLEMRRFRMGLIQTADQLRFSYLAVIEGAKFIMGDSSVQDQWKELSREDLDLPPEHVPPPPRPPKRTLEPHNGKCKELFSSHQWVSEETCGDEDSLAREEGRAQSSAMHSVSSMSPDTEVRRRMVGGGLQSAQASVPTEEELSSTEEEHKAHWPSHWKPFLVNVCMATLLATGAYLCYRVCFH
Procedure, shortened: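 Differentiated, 20 h serum-starved C2C12 myotubes exposed to 25 µM compound (DMSO 1.2% final) for 90 min at 37 °C, insulin 10 nM 30 min as positive control; lysates run on SDS-PAGE, Western blot for phospho-insulin receptor β with actin loading control, densitometry; three replicates, p<0.05 versus control.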

[6] = biological target: T4, Tyrosine-protein phosphatase non-receptor type 1 (Homo sapiens) (UniProt P18031); assay: Reversible inhibition of human recombinant PTP1B expressed in Escherichia coli TB1 using p-nitrophenylphosphate as substrate assessed as residual activity at 25 times IC50 after 1 hr measured after 400 fold dilution
T4 sequence (whole entry): T2 sequence (P18031 whole entry)
Procedure, shortened: (§1)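 Reversibility: PTP1B preincubated 1 h at 37 °C with at least 25-fold […], DMSO in controls; mixture then diluted 400-fold in assay buffer and residual activity measured on p-nitrophenylphosphate; three replicates, mean ± SE.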

[7] = species on record: Homo sapiens; assay: Selectivity ratio of IC50 for human recombinant LMW-PTP IF2 to IC50 for human recombinant PTP1B
[8] = Cytotoxicity against mouse C2C12 cells expressing PTP1B, TC-PTP, LMW-PTP and insulin receptor assessed as cell viability after 2 hrs by MTT assay; assay type: cell-based; parameters: concentration or dose not given beside the values; conditions: read-out: Activity
Procedure, shortened: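 C2C12 myoblasts differentiated 4 days in DMEM with 2% horse serum, serum-starved 20 h; myotubes then given MTT (0.5 mg/ml final) for 2 h at 37 °C, lysed in DMSO, formazan read at 570 nm; three replicates relative to control.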

[9] = species on record: Homo sapiens; assay: Selectivity ratio of IC50 for human recombinant LMW-PTP IF2 to IC50 for human recombinant LMW-PTP IF1
[10] = biological target: T5, Tyrosine-protein phosphatase non-receptor type 2 (Homo sapiens, UniProt P17706); assay: Inhibition of TC-PTP (unknown origin) purchased from New England Biolabs using p-nitrophenylphosphate as substrate
T5 sequence (P17706 whole entry): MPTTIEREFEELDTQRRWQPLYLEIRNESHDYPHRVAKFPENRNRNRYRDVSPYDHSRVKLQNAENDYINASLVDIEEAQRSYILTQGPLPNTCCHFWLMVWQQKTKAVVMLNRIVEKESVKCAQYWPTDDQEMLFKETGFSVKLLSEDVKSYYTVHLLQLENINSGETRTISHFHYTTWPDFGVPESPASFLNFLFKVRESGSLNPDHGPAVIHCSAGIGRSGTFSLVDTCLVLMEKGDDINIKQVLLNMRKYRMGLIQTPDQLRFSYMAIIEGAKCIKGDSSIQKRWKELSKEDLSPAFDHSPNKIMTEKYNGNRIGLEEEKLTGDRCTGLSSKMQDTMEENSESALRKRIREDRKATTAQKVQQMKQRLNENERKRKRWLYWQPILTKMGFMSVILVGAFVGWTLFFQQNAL

[11] = biological target: T4, Tyrosine-protein phosphatase non-receptor type 1 (Homo sapiens); assay: Partial reversible inhibition of human recombinant PTP1B expressed in Escherichia coli TB1 using p-nitrophenylphosphate as substrate assessed as residual activity at 25 times IC50 after 1 hr measured after 400 fold dilution; procedure, shortened: as §1
[12] = biological target: T3, Tyrosine-protein phosphatase non-receptor type 1 (Mus musculus); assay: Inhibition of PTP1B in mouse C2C12 cells assessed as increase of 2-deoxy-D-1,2-[3H]-glucose at 25 uM after 90 mins by beta-scintillation counting; assay type: cell-based
Procedure, shortened: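 Serum-starved differentiated C2C12 myotubes treated 90 min with 25 µM compound (1.2% DMSO) or 30 min with 10 nM insulin, then 0.1 µCi 2-deoxy-D-[1,2-3H]glucose in Ringer-Hepes for 15 min at 37 °C; cold PBS wash, 0.2 M NaOH lysis, scintillation counting normalized to Bradford protein; three replicates.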

[13] = biological target: T2, Tyrosine-protein phosphatase non-receptor type 1; assay: Mixed type inhibition of human recombinant PTP1B expressed in Escherichia coli TB1 using p-nitrophenylphosphate as substrate by Double reciprocal plot analysis
Procedure, shortened: (§2)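 PTP1B (human, GST fusion from pGEX-2T in E. coli TB1, thrombin-cleaved, gel-filtered) assayed at 37 °C, pH 7.0 β,β-dimethylglutarate buffer with 1 mM EDTA and 5 mM DTT, p-nitrophenylphosphate at seven final concentrations (0.5–25 mM) with increasing inhibitor; KOH-stopped, A400. Inhibition type from double reciprocal plots; Ki from apparent Km vs inhibitor concentration; triplicate initial rates.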

[14] = species on record: Homo sapiens; assay: Selectivity ratio of IC50 for TC-PTP (unknown origin) to IC50 for human recombinant PTP1B
Procedure, shortened: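 Commercial T-cell PTP assayed on p-nitrophenylphosphate at 37 °C, pH 7.0 β,β-dimethylglutarate buffer with 1 mM EDTA and 5 mM DTT; stopped with 1 M KOH, absorbance at 400 nm; IC50 from ratio of activity with and without inhibitor versus inhibitor concentration. Ratio lines pair this with recombinant human PTP1B measured the same way.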

[15] = biological target: T2, Tyrosine-protein phosphatase non-receptor type 1; assay: Competitive inhibition of human recombinant PTP1B expressed in Escherichia coli TB1 using p-nitrophenylphosphate as substrate by Double reciprocal plot analysis; procedure, shortened: as §2

SMILES | IC50 [1] | IC50 [2] | IC50 [3] | Ratio IC50 [4] | inhibition [5] | Activity [6] | Ratio IC50 [7] | viability at 2 h [8] | Ratio IC50 [9] | IC50 [10] | Activity [11] | inhibition [12] | Ki [13] | Ratio IC50 [14] | Ki [15]
COc1cc(/C=C2\SC(=O)N(Cc3ccc(C(=O)O)cc3)C2=O)ccc1OCc1ccccc1 | > 50 µM | 10.3 µM | 4.6 µM | > 2 | Active | 80% | > 2 | ≥ 80% | > 2 | 3.5 µM | – | – | – | – | –
O=C(O)c1ccc(CN2C(=O)/C(=C/c3cccc(OCCc4ccccc4)c3)S/C2=N\c2ccccc2)cc1 | 26.8 µM | 10.9 µM | 4.6 µM | > 2 | – | – | > 2 | ≥ 80% | > 2 | 1.9 µM | 50% | inactive | – | – | –
O=C(O)c1ccc(CN2C(=O)/C(=C/c3ccc(OCCc4ccccc4)cc3)S/C2=N\c2ccccc2)cc1 | 8.9 µM | 4 µM | 1.5 µM | > 2 | Active | – | > 2 | ≥ 80% | > 2 | 0.7 µM | 50% | – | 0.5 µM | – | –
COc1ccc(/C=C2\S/C(=N\c3ccccc3)N(Cc3ccc(C(=O)O)cc3)C2=O)cc1OCCc1ccccc1 | > 50 µM | 17.2 µM | 1.7 µM | > 2 | Active | 80% | > 2 | ≥ 80% | > 2 | 4.3 µM | – | – | – | 2 | 1.5 µM
COc1ccc(/C=C2\SC(=O)N(Cc3ccc(C(=O)O)cc3)C2=O)cc1OCCc1ccccc1 | > 50 µM | > 50 µM | 24.6 µM | – | Active | 80% | – | ≥ 80% | > 2 | 16.9 µM | – | – | – | – | –
COc1ccc(/C=C2\S/C(=N\c3ccccc3)N(Cc3ccc(C(=O)O)cc3)C2=O)cc1OCc1ccccc1 | > 50 µM | 9.1 µM | 3.9 µM | > 2 | – | – | > 2 | ≥ 80% | > 2 | 4 µM | 50% | – | – | – | –
O=C(O)c1ccc(CN2C(=O)S/C(=C\c3cccc(OCCc4ccccc4)c3)C2=O)cc1 | > 50 µM | 20.1 µM | 9.5 µM | > 2 | – | 80% | > 2 | 60% | > 2 | 7.3 µM | – | Active | – | – | –
COc1cc(/C=C2\S/C(=N\c3ccccc3)N(Cc3ccc(C(=O)O)cc3)C2=O)ccc1OCCc1ccccc1 | 19.7 µM | 10.7 µM | 2.8 µM | > 2 | Active | 80% | > 2 | ≥ 80% | > 2 | 3.4 µM | – | – | 1.5 µM | – | –
COc1cc(/C=C2\S/C(=N\c3ccccc3)N(Cc3ccc(C(=O)O)cc3)C2=O)ccc1OCc1ccccc1 | 10 µM | 4.5 µM | 1.6 µM | > 2 | – | 80% | > 2 | ≥ 80% | > 2 | 5.1 µM | – | inactive | – | 2 | –
O=C(O)c1ccc(CN2C(=O)/C(=C/c3ccc(OCc4ccccc4)c(F)c3)S/C2=N\c2ccccc2)cc1 | 15.5 µM | 3.3 µM | 2.2 µM | > 2 | Active | – | > 2 | ≥ 80% | > 2 | 0.8 µM | 50% | Active | – | – | –
O=C(O)c1ccc(CN2C(=O)S/C(=C\c3ccc(OCCc4ccccc4)cc3)C2=O)cc1 | > 50 µM | 20.1 µM | 2.6 µM | > 2 | – | 80% | > 2 | ≥ 80% | > 2 | 5.9 µM | – | – | 2.3 µM | 2 | –
COc1ccc(/C=C2\SC(=O)N(Cc3ccc(C(=O)O)cc3)C2=O)cc1OCc1ccccc1 | > 50 µM | 22.3 µM | 4 µM | > 2 | Active | 80% | > 2 | ≥ 80% | > 2 | 12.7 µM | – | – | – | 2 | –
O=C(O)c1ccc(CN2C(=O)S/C(=C\c3ccc(OCc4ccccc4)c(F)c3)C2=O)cc1 | > 50 µM | 34.3 µM | 7.5 µM | > 2 | Active | 80% | > 2 | ≥ 80% | > 2 | 10.8 µM | – | – | – | – | –
